Screening data as filed in PubChem BioAssay.
A selection: hits, their analogues and other compounds. The true share with any hit is near 2.8%.
NPY-Y2 PAM-ag = potentiates or activates human NPY-Y2 receptor. P49146. cells expressing NPY-Y2, potentiator/agonist read-out. activation, % at 3.6 µM. actives 0.45% (n = 220,000); in the data active = activation above about 27%;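 also: cells stimulated with NPY near EC25 plus isoproterenol at EC100; 0% = vehicle plus submaximal agonist and 100% = vehicle plus saturating agonist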
Rad51 HR inh = Rad51 (human) homologous recombination inhibition; Q06609; hRad51 DNA strand exchange, fluorescence dequenching; inhibition, % at 10 µM; actives 0.085% (n = 200,000);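 active = inhibition above 40% at the single screening dose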;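 also: 0% = DMSO control wells and 100% = blanks with heterologous ssDNA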
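Material: Human Rad51 nucleoprotein filaments preassembled on unlabelled ssDNA | Also added: Labelled 47-mer dsDNA for strand exchange | Dosing: Single dose, 10 µM final compound | Schedule: 30-min compound preincubation and 15-min exchange, both room temperature | Technique: Fluorescence dequenching at 485/520 nm | Measure: Percent inhibition relative to plate controls and blanks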
NPY-Y1 antag = NPY-Y1 (human) receptor antagonism; HEK293-CNG Y1 cells, membrane potential fluorescence; NPY at EC95, then isoproterenol; P25929; inhibition, % at 3.6 µM; actives 1% (n = 200,000);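 active = inhibition above the campaign mean inhibition of all tested compounds plus 3 SD, cut at about 20% in these data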;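 also: 0% = DMSO wells given NPY plus isoproterenol and 100% = isoproterenol alone without NPY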
Target sequence (P25929 whole entry, looked up): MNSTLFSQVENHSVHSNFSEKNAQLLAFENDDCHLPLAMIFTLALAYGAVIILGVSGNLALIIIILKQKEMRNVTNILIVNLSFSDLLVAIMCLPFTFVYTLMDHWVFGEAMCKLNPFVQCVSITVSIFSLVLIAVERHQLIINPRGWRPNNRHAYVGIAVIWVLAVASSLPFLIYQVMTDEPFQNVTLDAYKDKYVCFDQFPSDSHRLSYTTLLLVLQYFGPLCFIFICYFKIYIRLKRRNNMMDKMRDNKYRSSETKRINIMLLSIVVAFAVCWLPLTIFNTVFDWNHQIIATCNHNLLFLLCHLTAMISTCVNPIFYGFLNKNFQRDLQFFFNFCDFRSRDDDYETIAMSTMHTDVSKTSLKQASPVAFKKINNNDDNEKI
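Material: HEK293 cells with Y1 receptor plus CNG channel; times: compound incubation 1 h at room temperature, readout 45 min post-stimulation; signal: fluorescence, membrane potential probe; read-out basis: fluorescence ratio normalized to % inhibition between controls; benchmarks: full-block control isoproterenol-only wells, zero-block control NPY plus isoproterenol wells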
NPY Y2 blocker = antagonists of human neuropeptide Y receptor Y2; P49146; NPY-Y2 expressing cells, antagonist mode; inhibition, % at 2.7 µM; actives 0.99% (n = 140,000);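 also: 0% = vehicle with agonist challenge and 100% = reference antagonist with challenge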
NPY1 pot ag = potentiators or agonists of human neuropeptide Y receptor Y1; P25929; NPY-Y1 expressing cells, potentiator/agonist activation; activation, % at 3.6 µM; actives 0.37% (n = 220,000); AID 1304; in the data active = activation above about 33%, passing the limit was not always enough;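 also: cells stimulated with NPY at EC10 then isoproterenol at EC100; 0% = low agonist plus stimulus and 100% = saturating agonist plus stimulus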
Measles CPE = protection of cells from measles virus; Measles virus-infected cells, CPE protection, absorbance; protection (pct of control), % at 4 µM; actives 1.5% (n = 140,000); AID 841; in the data active = protection mostly above about 24%, no sharp cut-off; inactive = mostly below about 26%
NPY1 antag conf = confirmation of human neuropeptide Y receptor Y1 antagonists; actives 21% (n = 1,200); shares compounds with NPY-Y1 antag; inhibition, % at 3.6 µM; HEK293-CNG NPY-Y1, membrane potential fluorescence, cAMP; NPY challenge against isoproterenol-raised cAMP; in the data active = inhibition above about 20%;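 also: 0% = vehicle with agonist plus stimulus and 100% = stimulus alone without agonist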
NPY-Y2 antag ct = counter-screen for NPY-Y1 antagonists: human NPY-Y2 antagonism | inhibition, % at 3.6 µM | actives 28% (n = 1,200) | HEK293 NPY-Y2 CNG membrane potential fluorescence; cells given NPY, then isoproterenol | shares compounds with NPY-Y1 antag;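 also: 0% = DMSO with agonist challenge and 100% = reference antagonist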
Starred values were filed as active, the others as inactive. Rule as the data show it, unless noted: active = inhibition above about 17%; inactive = the rest.

`COC(=O)c1cc(-c2cccc(OC)c2)on1` gave NPY-Y2 PAM-ag -29, NPY-Y1 antag 27*, NPY Y2 blocker 13, NPY1 pot ag -38, Measles CPE 1, NPY1 antag conf 11 and NPY-Y2 antag ct 15.
For COc1ccc(C2=NOC(C(=O)NCc3ccc(F)cc3)C2)cc1 (centres undefined) the results were NPY-Y2 PAM-ag -10, NPY-Y1 antag 41*, NPY Y2 blocker 6, NPY1 pot ag -23, Measles CPE 3, NPY1 antag conf 5 and NPY-Y2 antag ct 17.
CC1=NOC(=O)/C1=C\c1ccc(-c2ccccc2Br)o1 was read as NPY-Y2 PAM-ag -6, Rad51 HR inh 17, NPY-Y1 antag 1 and NPY1 pot ag -20.
`O=C(Nc1ccccc1)c1c2c(nc3ccccc13)CCCC2` gave NPY-Y2 PAM-ag -13, Rad51 HR inh 15 and NPY1 pot ag -35.
For OCC1(CCCc2ccccc2)CCN(C2CCSCC2)CC1 the results were NPY-Y2 PAM-ag -28, Rad51 HR inh -2, NPY-Y1 antag 25*, NPY1 pot ag -14, NPY1 antag conf 10 and NPY-Y2 antag ct 12.
CCCCOc1ccc(CC(=O)NO)cc1 was read as NPY-Y2 PAM-ag 8, Rad51 HR inh -2, NPY-Y1 antag 38*, NPY Y2 blocker -1, NPY1 pot ag -19, Measles CPE 6, NPY1 antag conf 0 and NPY-Y2 antag ct 2.
CC(C)CC(=O)NCC(C)NC(=O)CC(C)C (centres undefined) was read as NPY-Y2 PAM-ag 16, Rad51 HR inh -8, NPY-Y1 antag -1, NPY Y2 blocker 6, NPY1 pot ag 4 and Measles CPE 3.
Cc1cccc(SCc2noc(C(=O)NCC3CCCO3)c2C(=O)O)c1 (centres undefined) was read as NPY-Y2 PAM-ag -20, Rad51 HR inh 5, NPY-Y1 antag 17, NPY Y2 blocker 10, NPY1 pot ag -37 and Measles CPE 20.
For O=C(CC1CCCCC1)Nc1ncn[nH]1 the results were NPY-Y2 PAM-ag -9, Rad51 HR inh -5, NPY-Y1 antag 1, NPY Y2 blocker 1, NPY1 pot ag -6 and Measles CPE 3.
`CC(C)=C(NC(=O)c1ccccc1)C(=O)N1CCOCC1` gave NPY-Y2 PAM-ag 13, Rad51 HR inh -2, NPY-Y1 antag 22*, NPY Y2 blocker 2, NPY1 pot ag 13, Measles CPE 5, NPY1 antag conf -2 and NPY-Y2 antag ct 0.
Screening CC(C)(C)c1ccc(-c2cn(-c3ccc(Br)cc3)c3[n+]2CCCS3)cc1 returned NPY-Y2 PAM-ag -4, Rad51 HR inh 13, NPY-Y1 antag 55*, NPY1 pot ag -46, NPY1 antag conf 68* and NPY-Y2 antag ct 32*.
Screening Cc1nnc(N2CCN(c3ccccc3)CC2)c2nn(-c3ccccc3F)c(C)c12 returned NPY-Y2 PAM-ag -9, NPY-Y1 antag -1, NPY Y2 blocker 3 and NPY1 pot ag -2.
Screening COc1ccc(-n2c(C)cc(C(=O)CN3C(=O)c4ccccc4C3=O)c2C)cc1 returned NPY-Y2 PAM-ag 10, Rad51 HR inh 1, NPY-Y1 antag 7, NPY Y2 blocker 4, NPY1 pot ag 8 and Measles CPE 4.
For COc1ccc(C(=O)NNC(=O)c2ccc(S(=O)(=O)N3CCCCC3)cc2)cc1 the results were NPY-Y2 PAM-ag 7, Rad51 HR inh 0, NPY-Y1 antag 6 and NPY1 pot ag 11.
CNC(=O)COC(=O)c1cc(=O)[nH]c2ccccc12 was read as NPY-Y2 PAM-ag 3, Rad51 HR inh -2, NPY-Y1 antag 2, NPY Y2 blocker -1, NPY1 pot ag 19 and Measles CPE 2.
Screening Cc1ccc2nc(C)cc(C(=O)OCC(=O)Nc3c(C)n(C)n(-c4ccccc4)c3=O)c2c1 returned NPY-Y2 PAM-ag -4, Rad51 HR inh -2, NPY-Y1 antag 2 and NPY1 pot ag 4.
For Cn1cccc1C(C#N)c1ncc(C(F)(F)F)cc1Cl (centres undefined) the results were NPY-Y2 PAM-ag 6, Rad51 HR inh 8, NPY-Y1 antag -5 and NPY1 pot ag 12.
Cc1cc(C)c2c(CN3CCN(C/C=C/c4ccccc4)CC3)cc(=O)oc2c1 was read as NPY-Y2 PAM-ag -27, Rad51 HR inh -5, NPY-Y1 antag 25*, NPY Y2 blocker 15, NPY1 pot ag -67, Measles CPE 7, NPY1 antag conf 16 and NPY-Y2 antag ct 18*.
Screening COCCCNCCCOc1ccc(C)cc1Br returned NPY-Y2 PAM-ag -2, Rad51 HR inh 5, NPY-Y1 antag 12, NPY Y2 blocker 2, NPY1 pot ag -28 and Measles CPE 28.
Screening O=C(NS(=O)(=O)Oc1ccc(F)c(Cl)c1)OC[C@@H]1CCCN2CCCCC12 (some centres undefined) returned NPY-Y2 PAM-ag 2, Rad51 HR inh -9, NPY-Y1 antag 0 and NPY1 pot ag -11.
COc1nc(-c2ccncc2)nc2ccccc12 was read as NPY-Y2 PAM-ag 0, Rad51 HR inh 2, NPY-Y1 antag 5, NPY Y2 blocker 6, NPY1 pot ag 2 and Measles CPE 27.
Screening COc1ccccc1Nc1nc(N)nc(CN2CCC(Cc3ccccc3)CC2)n1 returned NPY-Y2 PAM-ag -21, Rad51 HR inh -8, NPY-Y1 antag 25*, NPY Y2 blocker 12, NPY1 pot ag -23, Measles CPE 4, NPY1 antag conf 14 and NPY-Y2 antag ct 22*.
O=C(N/N=C\C=C\c1ccc2c(c1)OCO2)c1ccc(F)cc1 was read as NPY-Y2 PAM-ag -6, Rad51 HR inh 25, NPY-Y1 antag 3 and NPY1 pot ag -11.
`CC(CC(=O)Nc1ncc([N+](=O)[O-])s1)c1ccccc1` (centres undefined) gave NPY-Y2 PAM-ag 13, Rad51 HR inh 12, NPY-Y1 antag -3 and NPY1 pot ag 17.
Cc1oc2c(c1C(=O)c1ccc(Cl)cc1)C(=O)C(=O)c1ccccc1-2 was read as NPY-Y2 PAM-ag 1, NPY-Y1 antag 26*, NPY Y2 blocker 9, NPY1 pot ag -22, Measles CPE 0, NPY1 antag conf 9 and NPY-Y2 antag ct 12.
Cc1cccc(Oc2sc(C(=O)c3ccccc3)c(N)c2C#N)c1C was read as NPY-Y2 PAM-ag 2, NPY-Y1 antag 24*, NPY Y2 blocker 9, NPY1 pot ag -6, Measles CPE 8, NPY1 antag conf 4 and NPY-Y2 antag ct 6.
